Measured values as given in ChEMBL document CHEMBL1138555, “N-acylated and N,N'-diacylated imidazolidine-2-thione derivatives and N,N'-diacylated tetrahydropyrimidine-2(1H)-thione analogues: synthesis and antiproliferative activity” (Eur J Med Chem, 2009).
Active and inactive are the calls of the source. The calls are words filed in the database; no cut-off is given here.

Assays:
[1] = system: Human immunodeficiency virus 1; assay: Antiviral activity against HIV1 in human MT4 cells assessed as prevention of virus-induced cytopathogenicity; format: functional, organism-based
Summary of the method: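 MT-4 cells, 1 × 10⁴ per well, with serial compound dilutions from a 100 mM DMSO stock. Infected with HIV-1 at 100 CCID50. Four-day incubation at 37 °C, then viable cells measured by MTT. Read-out is inhibition of virus-induced cytopathogenicity, assessed at non-cytotoxic concentrations.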

IGROV-1 = assay: Growth inhibition of human IGROV1 cells after 48 hrs by sulforhodamine B assay; format: functional; conditions: IGROV-1, 48 h
Summary of the method: (§1)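 NCI screen panel. Five 10-fold concentrations from 10^-4 to 10^-8 M. Exposure for the last 48 h of a 72 h incubation. Growth estimated by sulforhodamine B protein assay. GI50 is the concentration giving 50% growth inhibition. Where that level was not reached or was exceeded, the value is given as above or below the highest or lowest concentration tested.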

U-251 = assay: Growth inhibition of human U251 cells after 48 hrs by sulforhodamine B assay; format: functional; conditions: U-251, 48 h
Summary of the method: (§2)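 NCI in vitro panel screen. Compounds tested at five 10-fold dilutions, 10^-4 to 10^-8 M. Cells in 96-well plates were exposed for the last 48 h of a 72 h incubation. Viability/growth was read by sulforhodamine B protein assay. GI50 is the concentration giving 50% growth inhibition. Values beyond the tested range are reported as greater or less than the maximum or minimum concentration.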

M14 = assay: Growth inhibition of human M14 cells after 48 hrs by sulforhodamine B assay; format: functional; conditions: M14, 48 h; summary of the method: as §1
TK-10 = assay: Growth inhibition of human TK10 cells after 48 hrs by sulforhodamine B assay; format: functional; conditions: TK-10, 48 h; summary of the method: as §2
COLO 205 = assay: Growth inhibition of human COLO205 cells after 48 hrs by sulforhodamine B assay; format: functional; conditions: COLO 205, 48 h; summary of the method: as §1
A549 = assay: Growth inhibition of human A549 cells after 48 hrs by sulforhodamine B assay; format: functional; conditions: A549, 48 h; summary of the method: as §1
NCI-H23 = assay: Growth inhibition of human NCI-H23 cells after 48 hrs by sulforhodamine B assay; format: functional; conditions: NCI-H23, 48 h; summary of the method: as §1
SK-MEL-28 = assay: Growth inhibition of human SK-MEL-28 cells after 48 hrs by sulforhodamine B assay; format: functional; conditions: SK-MEL-28, 48 h; summary of the method: as §1
CAKI-1 = assay: Growth inhibition of human Caki1 cells after 48 hrs by sulforhodamine B assay; format: functional; conditions: CAKI-1, 48 h; summary of the method: as §1
SK-MEL-5 = assay: Growth inhibition of human SK-MEL-5 cells after 48 hrs by sulforhodamine B assay; format: functional; conditions: SK-MEL-5, 48 h; summary of the method: as §1
UACC-62 = assay: Growth inhibition of human UACC62 cells after 48 hrs by sulforhodamine B assay; format: functional; conditions: UACC-62, 48 h; summary of the method: as §2
SN12C = assay: Growth inhibition of human SN12C cells after 48 hrs by sulforhodamine B assay; format: functional; summary of the method: as §2
OVCAR-3 = assay: Growth inhibition of human OVCAR-3 cells after 48 hrs by sulforhodamine B assay; format: functional; conditions: OVCAR-3, 48 h; summary of the method: as §1
CCRF-CEM = assay: Growth inhibition of human CCRF-CEM cells after 48 hrs by sulforhodamine B assay; format: functional; summary of the method: as §1
SW-620 = assay: Growth inhibition of human SW620 cells after 48 hrs by sulforhodamine B assay; format: functional; conditions: SW-620, 48 h; summary of the method: as §2
K562 = assay: Growth inhibition of human K562 cells after 48 hrs by sulforhodamine B assay; format: functional; conditions: K562, 48 h; summary of the method: as §1
HOP-92 = assay: Growth inhibition of human HOP92 cells after 48 hrs by sulforhodamine B assay; format: functional; conditions: HOP-92, 48 h; summary of the method: as §1
SK-OV-3 = assay: Growth inhibition of human SKOV3 cells after 48 hrs by sulforhodamine B assay; format: functional; conditions: SK-OV-3, 48 h; summary of the method: as §1
SF-268 = assay: Growth inhibition of human SF268 cells after 48 hrs by sulforhodamine B assay; format: functional; conditions: SF-268, 48 h; summary of the method: as §1
HL-60(TB) = assay: Growth inhibition of human HL-60(TB) cells after 48 hrs by sulforhodamine B assay; format: functional; conditions: HL-60, 48 h
Summary of the method: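 NCI 60-cell-line screen protocol: cells exposed to compound at five 10-fold dilutions from 10^-4 to 10^-8 M for the last 48 h of a 72 h incubation. Sulforhodamine B protein assay estimated viability/growth. GI50 (50% growth inhibition) derived; where not reached or exceeded, reported as greater or less than the highest or lowest concentration tested.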

NCI-H522 = assay: Growth inhibition of human NCI-H522 cells after 48 hrs by sulforhodamine B assay; format: functional; conditions: NCI-H522, 48 h; summary of the method: as §1
UO-31 = assay: Growth inhibition of human UO31 cells after 48 hrs by sulforhodamine B assay; format: functional; conditions: UO-31, 48 h; summary of the method: as §2
SK-MEL-2 = assay: Growth inhibition of human SK-MEL-2 cells after 48 hrs by sulforhodamine B assay; format: functional; conditions: SK-MEL-2, 48 h; summary of the method: as §1
Malme-3M = assay: Growth inhibition of human MALME-3M cells after 48 hrs by sulforhodamine B assay; format: functional; summary of the method: as §1
NCI/ADR-RES = assay: Growth inhibition of human NCI/ADR-RES cells after 48 hrs by sulforhodamine B assay; format: functional; summary of the method: as §1
SF-295 = assay: Growth inhibition of human SF295 cells after 48 hrs by sulforhodamine B assay; format: functional; conditions: SF-295, 48 h; summary of the method: as §1
HCT-116 = assay: Growth inhibition of human HCT116 cells after 48 hrs by sulforhodamine B assay; format: functional; conditions: HCT-116, 48 h; summary of the method: as §1
[2] = Growth inhibition of human […] cells after 48 hrs by sulforhodamine B assay; format: functional; summary of the method: as §1
SNB-19 = assay: Growth inhibition of human SNB19 cells after 48 hrs by sulforhodamine B assay; format: functional; conditions: SNB-19, 48 h; summary of the method: as §2
NCI-H322M = assay: Growth inhibition of human NCI-H322M cells after 48 hrs by sulforhodamine B assay; format: functional; summary of the method: as §1
KM12 = assay: Growth inhibition of human KM12 cells after 48 hrs by sulforhodamine B assay; format: functional; conditions: KM12, 48 h; summary of the method: as §1
EKVX = assay: Growth inhibition of human EKVX cells after 48 hrs by sulforhodamine B assay; format: functional; summary of the method: as §1
HCT-15 = assay: Growth inhibition of human HCT15 cells after 48 hrs by sulforhodamine B assay; format: functional; conditions: HCT-15, 48 h; summary of the method: as §1
MDA-MB-435 = assay: Growth inhibition of human MDA-MB-435 cells after 48 hrs by sulforhodamine B assay; format: functional; conditions: MDA-MB-435, 48 h; summary of the method: as §1
OVCAR-4 = assay: Growth inhibition of human OVCAR4 cells after 48 hrs by sulforhodamine B assay; format: functional; conditions: OVCAR-4, 48 h; summary of the method: as §1
786-0 = assay: Growth inhibition of human 786-0 cells after 48 hrs by sulforhodamine B assay; format: functional; conditions: 786-0, 48 h; summary of the method: as §1
UACC-257 = assay: Growth inhibition of human UACC257 cells after 48 hrs by sulforhodamine B assay; format: functional; conditions: UACC-257, 48 h; summary of the method: as §2
MDA-MB-231 = assay: Growth inhibition of human MDA-MB-231 cells after 48 hrs by sulforhodamine B assay; format: functional; conditions: MDA-MB-231, 48 h; summary of the method: as §1
NCI-H460 = assay: Growth inhibition of human NCI-H460 cells after 48 hrs by sulforhodamine B assay; format: functional; conditions: NCI-H460, 48 h; summary of the method: as §1
OVCAR-8 = assay: Growth inhibition of human OVCAR8 cells after 48 hrs by sulforhodamine B assay; format: functional; conditions: OVCAR-8, 48 h; summary of the method: as §1
LOX IMVI = assay: Growth inhibition of human LOXIMVI cells after 48 hrs by sulforhodamine B assay; format: functional; summary of the method: as §1
MOLT-4 = assay: Growth inhibition of human MOLT4 cells after 48 hrs by sulforhodamine B assay; format: functional; conditions: MOLT-4, 48 h; summary of the method: as §1
HOP-62 = assay: Growth inhibition of human HOP62 cells after 48 hrs by sulforhodamine B assay; format: functional; conditions: HOP-62, 48 h; summary of the method: as §1
MT4 = assay: Antiproliferative activity against human MT4 cells assessed as reduction of growth by MTT assay; format: functional, cell-based
Summary of the method: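 MT-4 lymphoblastoid T cells (ATCC) in RPMI 1640 with 10% FCS, penicillin/streptomycin, checked for mycoplasma. 1 × 10⁴ mock-infected cells per well with serial dilutions from a 100 mM DMSO stock. Incubated 4 days at 37 °C, viable cells counted by MTT. IC50 versus untreated controls by linear regression. Mean of three separate experiments.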

ACHN = assay: Growth inhibition of human ACHN cells after 48 hrs by sulforhodamine B assay; format: functional; summary of the method: as §1
DU-145 = assay: Growth inhibition of human DU145 cells after 48 hrs by sulforhodamine B assay; format: functional; conditions: DU-145, 48 h; summary of the method: as §1
HT-29 = assay: Growth inhibition of human HT-29 cells after 48 hrs by sulforhodamine B assay; format: functional; conditions: HT-29, 48 h; summary of the method: as §1
MCF7 = assay: Growth inhibition of human MCF7 cells after 48 hrs by sulforhodamine B assay; format: functional; conditions: MCF7, 48 h; summary of the method: as §1
SR = assay: Growth inhibition of human SR cells after 48 hrs by sulforhodamine B assay; format: functional; summary of the method: as §2
BT-549 = assay: Growth inhibition of human BT549 cells after 48 hrs by sulforhodamine B assay; format: functional; conditions: BT-549, 48 h; summary of the method: as §1
PC-3 = assay: Growth inhibition of human PC3 cells after 48 hrs by sulforhodamine B assay; format: functional; conditions: PC-3, 48 h; summary of the method: as §1
RXF 393 = assay: Growth inhibition of human RXF393 cells after 48 hrs by sulforhodamine B assay; format: functional; conditions: RXF 393, 48 h; summary of the method: as §1

## CC(=O)/C(=C/N1CCNC1=S)C(=O)c1ccccc1
[1]
  Activity: inactive

## N#CC(C#N)=CN1CCNC1=S
[1]
  Activity: inactive

## N#C/C(=C\N1CCN(C(=O)c2ccco2)C1=S)C(=O)Nc1ccc(Cl)cc1
IGROV-1
  GI50: 25.3 µM
U-251
  GI50: 17.3 µM
M14
  GI50: 14.2 µM
TK-10
  GI50: 19.4 µM
COLO 205
  GI50: 25.6 µM
A549
  GI50: 25.8 µM
NCI-H23
  GI50: 12.3 µM
SK-MEL-28
  GI50: 18.7 µM
CAKI-1
  GI50: 13.2 µM
SK-MEL-5
  GI50: 11.2 µM
UACC-62
  GI50: 16.9 µM
SN12C
  GI50: 11.8 µM
OVCAR-3
  GI50: 15.5 µM
CCRF-CEM
  GI50: 22.5 µM
SW-620
  GI50: 17.3 µM
K562
  GI50: 16.1 µM
HOP-92
  GI50: 21.5 µM
SK-OV-3
  GI50: 41.2 µM
SF-268
  GI50: 17.8 µM
HL-60(TB)
  GI50: 10.5 µM
NCI-H522
  GI50: 16.7 µM
UO-31
  GI50: 12 µM
SK-MEL-2
  GI50: 16.7 µM
Malme-3M
  GI50: 21.4 µM
NCI/ADR-RES
  GI50: 28.1 µM
SF-295
  GI50: 20.2 µM
HCT-116
  GI50: 15.2 µM
[2]
  GI50: 10.5 µM
SNB-19
  GI50: 27.6 µM
NCI-H322M
  GI50: 28.6 µM
KM12
  GI50: 16.3 µM
EKVX
  GI50: 0.01 µM
HCT-15
  GI50: 21.3 µM
MDA-MB-435
  GI50: 15.2 µM
OVCAR-4
  GI50: 25.2 µM
786-0
  GI50: 17.4 µM
UACC-257
  GI50: 16.5 µM
MDA-MB-231
  GI50: 18.4 µM
NCI-H460
  GI50: 19.9 µM
OVCAR-8
  GI50: 20.6 µM
LOX IMVI
  GI50: 16.7 µM
MOLT-4
  GI50: 17.7 µM
HOP-62
  GI50: 25.7 µM
MT4
  IC50: 6.5 µM
ACHN
  GI50: 15.3 µM
DU-145
  GI50: 15.9 µM
HT-29
  GI50: 21.4 µM
MCF7
  GI50: 21 µM
SR
  GI50: 1.6 µM
BT-549
  GI50: 8.6 µM
PC-3
  GI50: 18.9 µM
RXF 393
  GI50: 13.1 µM
